Bioassay records: PubChem BioAssay, several laboratories
Most compounds without a hit are left out; they make up all but 1.3% or so of the library.
EP2 antag = blocks the human prostaglandin E2 receptor EP2; inhibition, % at 25 µM; C6 glioma cells expressing human EP2, cAMP TR-FRET; cells stimulated with saturating PGE2; AID 1422; P43116; 260,000 compounds, 0.52% hits;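 active = percent inhibition above 40 after rounding to a whole number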;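 also: rat C6 glioma host cells with rolipram phosphodiesterase inhibitor present; the protocol text gives 20 µM as final concentration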
Target sequence (P43116 whole entry, looked up): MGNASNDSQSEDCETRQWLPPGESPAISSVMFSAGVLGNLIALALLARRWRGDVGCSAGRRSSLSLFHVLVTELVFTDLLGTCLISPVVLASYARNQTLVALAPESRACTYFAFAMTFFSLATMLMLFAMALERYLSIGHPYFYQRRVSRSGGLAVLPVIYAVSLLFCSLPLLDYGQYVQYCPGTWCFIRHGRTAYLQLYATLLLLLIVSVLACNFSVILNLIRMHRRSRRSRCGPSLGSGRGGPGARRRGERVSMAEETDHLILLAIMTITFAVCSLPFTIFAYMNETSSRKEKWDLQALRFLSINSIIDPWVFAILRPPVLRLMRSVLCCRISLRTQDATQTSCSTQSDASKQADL
JMJD2C inh = human JMJD2C demethylase inhibition; Q9H3R0; GST-JMJD2C(1-420) H3K9me3 demethylation, DELFIA europium; inhibition, % at 2.35 µM; 330,000 compounds, 0.069% hits;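 active = more than half of a compound's replicate wells show inhibition beyond 50%, single wells judged on their own value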;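 also: signal counts dimethyl H3K9 product captured on neutravidin plate; 0% = median of DMSO wells and 100% = 0.3 times that DMSO median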
EP2 mod = modulates human prostaglandin E2 receptor EP2 signaling. induction, % at 25 µM. EP2-expressing cells, cAMP HTRF FRET, PGE2 co-stimulation. 260,000 compounds, 0.83% hits;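 active = compounds whose cAMP rise, as percent of the full-agonist control response, exceeds 60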;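 also: rat C6 glioma line stably carrying human EP2 under a CMV promoter; the protocol text gives 20 µM as final concentration; 100% = response of wells given 1 µM PGE2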
NR2E3 ag-1 = agonists of human NR2E3 nuclear receptor; Q9Y5X4; CHO-S Gal4-NCOR/VP16-NR2E3 two-hybrid, luciferase; inhibition of corepressor binding, % at 3.98 µM; 360,000 compounds, 0.35% hits;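 active = inhibition above the mean of all tested compounds plus 3 SD, cut at about 70% in these data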;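 also: 0% = DMSO with NR2E3 transfected cells and 100% = cells lacking NR2E3 construct; higher means lower luciferase signal from less NR2E3 corepressor binding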
Target sequence (Q9Y5X4 whole entry, looked up, the tested form may be a part): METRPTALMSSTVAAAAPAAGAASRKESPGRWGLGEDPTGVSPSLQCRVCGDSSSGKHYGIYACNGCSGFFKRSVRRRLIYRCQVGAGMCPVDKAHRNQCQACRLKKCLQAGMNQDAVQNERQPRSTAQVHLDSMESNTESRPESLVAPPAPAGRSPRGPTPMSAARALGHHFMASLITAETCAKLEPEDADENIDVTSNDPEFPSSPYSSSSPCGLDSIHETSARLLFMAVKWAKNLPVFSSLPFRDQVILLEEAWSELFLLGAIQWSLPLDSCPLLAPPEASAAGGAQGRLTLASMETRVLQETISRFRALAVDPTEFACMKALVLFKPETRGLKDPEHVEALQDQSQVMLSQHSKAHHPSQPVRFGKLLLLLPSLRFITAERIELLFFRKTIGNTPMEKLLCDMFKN
NR2E3 ag-2 = NR2E3 (human) agonism | 320,000 compounds, 0.12% hits | inhibition of corepressor binding, % at 4.78 µM | GST-NR2E3/biotin-RetCOR TR-FRET, 1536-well | AID 2300;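 active = percent inhibition above the cutoff of mean plus 3 SD of all tested compounds, set per screening campaign, cut at about 20% in these data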;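 also: 0% = DMSO wells and 100% = biotin wells as full block of FRET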
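Assay system: NR2E3–RetCOR corepressor complex. Quantity: 1.35 nM GST-NR2E3. Buffer or medium: pH 7.5 Tris-based buffer. Reagent: biotinylated RetCOR corepressor at 7 nM final. Schedule: 5 h at 4 °C. Detection: TR-FRET, emission read at 617 and 671 nm. Replicates: one well per compound, singlicate testing.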
Furin inh = inhibitors of human furin; inhibition, % at 20 µM or 30 µM; 220,000 compounds, 0.061% hits; purified furin, fluorogenic substrate cleavage; in the data active = inhibition above about 25%
NR2E3 ag conf = confirmation of human NR2E3 agonists; shares compounds with NR2E3 ag-1; CHO-S mammalian two-hybrid NR2E3-NCOR, luciferase luminescence; inhibition, % at 3.98 µM; 2,300 compounds, 51% hits;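 active = average inhibition above a cutoff equal to the mean inhibition of all tested compounds plus one SD, cut at about 70% in these data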;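 also: 0% = DMSO in NR2E3 cells and 100% = DMSO in cells lacking NR2E3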
VP16 counter = GAL4-VP16 reporter inhibition in NR2E3 agonist counterscreen; shares compounds with NR2E3 ag-1; CHO-S GAL4-VP16 luciferase reporter, luminescence; inhibition, % at 3.98 µM; 2,300 compounds, 29% hits;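 active = mean inhibition above a cutoff equal to the average over all tested compounds plus one standard deviation, cut at about 70% in these data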;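 also: luciferase from a UAS reporter driven by GAL4-VP16 transactivation; 0% = DMSO with VP16-transfected cells and 100% = DMSO with cells lacking VP16; higher means less reporter light so more repression of VP16 activity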
Starred values were filed as active, the others as inactive; · = no result shown.

SMILES | EP2 antag | JMJD2C inh | EP2 mod | NR2E3 ag-1 | NR2E3 ag-2 | Furin inh | NR2E3 ag conf | VP16 counter
C[C@H]1[C@@H](OS(=O)(=O)O)C[C@@H]2C[C@H]([C@@H](O)c3cc(=O)[nH]c(=O)[nH]3)NC3=NC[C@H]1N32 | · | · | · | 100.7* | · | · | 98.9* | 82.0*
CCOc1ccc(CN2CCNCC2)cc1 | 3.0 | · | -13.0 | · | · | · | · | ·
C=C1C(=O)OC2C1CCC(C)C1(O)C=CC(=O)C21C (centres undefined) | · | · | · | 33.2 | · | · | · | ·
CC1=CC2OC3CC4OC(=O)C=CC=CC(=O)OCCC(C)C(O)C(=O)OCC2(CC1)C4(C)C31CO1 (centres undefined) | · | · | · | 103.2* | · | · | 100.6* | 100.3*
N#Cc1cn(C2OC(CO)C(O)C2O)c2ncnc(N)c12 (centres undefined) | · | · | · | 97.5* | · | · | 99.6* | 83.5*
CC1CC(C)CN(C(=O)CN2C3CCC2CC(O)(c2nccn2C)C3)C1 (centres undefined) | · | · | 0.9 | · | · | · | · | ·
C#CCOc1cccc(CN2C3CCC2CC(O)(c2cccc(F)c2)C3)c1 (centres undefined) | 5.8 | · | -54.8 | · | · | · | · | ·
C[C@H]1O[C@@H](O[C@H]2[C@@H](O)C[C@H](O[C@H]3[C@@H](O)C[C@H](O[C@H]4CC[C@]5(C)C6CC[C@]7(C)[C@@H](C8=CC(=O)OC8)CC[C@]7(O)C6CC[C@@H]5C4)O[C@@H]3C)O[C@@H]2C)C[C@H](O)[C@@H]1O (some centres undefined) | 12.1 | · | -6.6 | · | · | · | · | ·
CC(C)(C)c1ccc(CSc2cnn(C(C)(C)C)c(=O)c2Cl)cc1 | · | -21.7 | · | 107.3* | -1.9 | · | 99.6* | 93.3*
C=C1C(=O)OC2CC(C)C3C=CC(=O)C3(C)C(O)C12 (centres undefined) | · | · | · | 92.3* | · | · | 99.4* | 41.3
NC(Cc1ccc(Cl)cc1)c1csc(Nc2ncccn2)n1 (centres undefined) | · | · | · | 58.1 | · | · | 51.4 | 27.7
COc1ccc(CN2CCN(C(=O)COc3ccccc3)CC2)c(OC)c1OC | 7.3 | · | -75.7 | · | · | · | · | ·
NC(Cc1ccc(F)cc1)c1csc(Nc2ncccn2)n1 (centres undefined) | · | · | · | 50.5 | · | · | 21.8 | -6.6
CC1CC(C)(O)CC(C(O)CC2CC(=O)NC(=O)C2)C1=O (centres undefined) | · | · | · | 100.4* | · | · | 100.1* | 98.7*
CC(=O)OC1CC(OC2C(O)CC(OC3C(O)CC(OC4CCC5(C)C(CCC6C5CC(O)C5(C)C(C7=CC(=O)OC7)CCC65O)C4)OC3C)OC2C)OC(C)C1OC1OC(CO)C(O)C(O)C1O (centres undefined) | · | · | · | -3.3 | · | · | · | ·
CCC1CN(C)CCC1(OC(C)=O)c1ccccc1 (centres undefined) | 12.1 | 16.2 | 27.2 | -0.9 | -1.6 | -18.3 | · | ·
CC1=CC(C)CC(C)OC(=O)CC(c2ccc(O)cc2)NC(=O)C(Cc2c(Br)[nH]c3ccccc23)N(C)C(=O)C(C)NC(=O)C(C)C1 (centres undefined) | · | · | · | 64.2 | · | · | 58.0 | 62.8
CC(N)C(=O)NC1C2C(=C(O)CC(O)C2O)C(=O)OC1(C)C(Cl)Cl (centres undefined) | · | · | · | 98.1* | · | · | 96.1* | 91.9*
O=[N+]([O-])c1ccc(N(CCO)CCO)c2c1no[n+]2[O-] | · | · | · | 76.5* | · | · | 54.4 | 44.2
CCCN1C2CCCC1CC(NC(=O)C1CC1)C2 (centres undefined) | 14.6 | · | -4.9 | · | · | · | · | ·
COC1CC2C=C(C)C=CC=CC(=O)NC(c3ccccc3)CC=CCCC(O)CC(=O)C2=C1O (centres undefined) | · | · | · | 102.7* | · | · | 98.5* | 95.4*
C=C1C(=O)O[C@H]2C[C@@H](C)[C@@H]3C=CC(=O)[C@@]3(C)C[C@H]12 | · | 2.8 | -5.1 | · | -5.1 | -22.1 | · | ·
CCOC(=O)CC1=C(C(=O)OCC)C2(C(=O)N(C)c3ccccc32)C(C#N)=C(N)O1 (centres undefined) | 9.0 | · | -4.0 | · | · | · | · | ·
C=C1C(=O)O[C@H]2[C@H]1[C@H](OC(=O)CC(=O)O[C@@H]1C[C@@H](C)[C@@H]3C=CC(=O)[C@@]3(C)[C@H]3OC(=O)C(=C)[C@H]13)C[C@@H](C)[C@H]1C=CC(=O)[C@]12C | 24.4 | 15.8 | -21.0 | 78.1* | -0.1 | -33.0 | 88.9* | 73.2*
NC(=O)c1cn(C2OC(CO)C(O)C2O)c2ncnc(N)c12 (centres undefined) | 19.2 | 4.8 | 11.7 | 101.4* | -0.6 | -8.5 | 99.1* | 98.6*
SMILES | EP2 antag | JMJD2C inh | EP2 mod | NR2E3 ag-1 | NR2E3 ag-2 | Furin inh | NR2E3 ag conf | VP16 counter
Oc1c(Cl)cccc1Cc1cc(Cl)cc(Cl)c1O | · | · | · | 98.1* | · | · | 100.4* | 92.7*
Cc1ccc2c(c1)C(=O)CC1(CCNCC1)O2 | 7.5 | · | -25.0 | · | · | · | · | ·
COc1ccc(OCC(=O)N2CCN(C3CCCCCC3)CC2)cc1 | 6.6 | · | -55.0 | · | · | · | · | ·
COc1ccc2c(c1)c(C(=O)O)c(C)n2CC(C)C | 12.0 | 0.4 | 40.7 | -29.6 | 1.9 | -2.6 | · | ·
CC(C)c1ccc(C(c2c(O)c3ccccc3oc2=O)c2c(O)c3ccccc3oc2=O)cc1 | 69.7* | · | -11.1 | 75.2* | · | · | 91.1* | 52.6
COC(=O)C1CN(C#N)N(c2ccc(Cl)cc2)C12c1ccccc1-c1ccccc12 (centres undefined) | 9.0 | 8.8 | 49.7 | 80.2* | 0.4 | -9.4 | 91.6* | 62.9
CCCCn1c(=O)c(C(=O)NCc2ccccc2)c(O)c2ccccc21 | · | -3.4 | · | -13.1 | -0.1 | · | · | ·
Cc1cc(OC(=O)c2ccco2)c2c3c(c(=O)oc2c1)CCCC3 | 8.1 | 7.7 | 37.5 | 93.1* | 2.6 | -5.8 | 68.6 | 43.4
COc1ccc(-n2c(C)nc3c(Br)cc(Br)cc3c2=O)cc1 | 16.0 | · | 27.6 | · | · | · | · | ·
Cn1ccnc1C1(O)CC2CCC(C1)N2CC(=O)Nc1ccc(N2CCOCC2)cc1 (centres undefined) | · | · | -2.6 | · | · | · | · | ·
C=C1C(=O)O[C@@H]2C[C@@H](C)[C@@H]3C4OC4C(=O)[C@@]3(C)[C@@H](O)[C@H]12 (some centres undefined) | 7.7 | 4.4 | -37.6 | 76.6* | -3.8 | -29.5 | -10.8 | 2.4
CN1CCC(NCCO)CC1 | 8.6 | · | -45.0 | · | · | · | · | ·
COc1ccc(CC2C(=O)NC(C)C(=O)N(C)C3C(=O)N(C)C(Cc4ccc(O)c(c4)Oc4ccc(cc4)C3O)C(=O)NC(C)C(=O)NC(C)C(=O)N2C)cc1 (centres undefined) | · | · | · | 102.4* | · | · | 100.0* | 99.5*
COc1ccc(-n2c(/C=C/c3ccccn3)nc3ccccc3c2=O)cc1 | 11.8 | · | -1.5 | · | · | · | · | ·
CCCn1c(C(=O)c2ccc(OC)c(OC)c2)nc2ccccc21 | 14.7 | · | 33.8 | · | · | · | · | ·
C=C1C(=O)O[C@@H]2C[C@@H](C)[C@@H]3C=CC(=O)[C@@]3(C)[C@@H](OC(=O)CC(=O)O[C@H]3[C@@H]4C(=C)C(=O)O[C@@H]4C[C@@H](C)[C@@H]4C=CC(=O)[C@]43C)[C@H]12 | 166.3* | -1.0 | -43.9 | 96.0* | 2.0 | -30.5 | 100.5* | 96.8*
